Several values for one entry are separate records, joined by “and”; a condition that tells them apart may be missing. Identical values can stand only once. Activity calls are given as the source filed them.

The nature of series [1]: Water solubility was determined. Format: ADME. To be noted: buffer.
A further series has as its system Mus musculus. Nature of the series: Tumor weight inhibition against human mammary MX-1 in Athymic mice after 50 mg/kg optimal dose. Further details: dose 50 mg/kg. The class given is functional, organism-based. To be noted: at 50 mg/kg.
Series [2] deals with Colon 26. Nature of the series: Percent in life span when compound administered at 50 mg/kg againstColon 26 cells in balb/C mice. The class given is functional, organism-based. Further details: dose 50 mg/kg. The note with it: Mus musculus. In outline:
(§1)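 Colon 26 tumor in Balb/C mice. Dosing ip on days 1, 5 and 9 after tumor inoculation, with a 30-day observation period. Readouts are median % increase in life span over control mice and % survivors, given at the optimal dose. Activity threshold is ILS ≥25%. A ≥15% drop in ILS or body weight is rated toxic.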

Series [3] deals with Colon 26. Put plainly: Percent survivors when compound administered at 50 mg/kg againstColon 26 cells in balb/C mice. Further details: dose 50 mg/kg. The class given is functional, organism-based. To be noted: Mus musculus. In outline: as §1
The test system of series [4] is L1210. Put plainly: Percent increase in life span when compound administered at 12.5 mg/kg against L1210 leukemia cells in BDF1 mice. Format: functional, organism-based. Further details: dose 12.5 mg/kg. The note with it: Mus musculus. Put shortly:
(§2)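 BDF1 mice bearing P388, L1210 or cisplatin-resistant L1210 leukemia; ip dosing on days 1, 5 and 9 relative to tumor inoculation, 30-day observation. Median % ILS over controls at optimal dose plus % survivors; ≥25% ILS counted as active, ≥15% reduction in ILS or body weight over controls rated toxic.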

In series [5] the test system is L1210. Put plainly: Percent increase in life span when compound administered at 50 mg/kg against L1210 cisplatin resistant leukemia cells in BDF1 mice; IA=inactive. Format: functional, organism-based. Further details: dose 50 mg/kg. The note with it: Mus musculus. Put shortly:
as §2

Series [6] deals with L1210. Nature of the series: Percent survivors when compound administered at 50 mg/kg against L1210 cisplatin resistant leukemia cells in BDF1 mice; IA=inactive. The class given is functional, organism-based. Further details: dose 50 mg/kg. The note with it: Mus musculus. In outline: (§3)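 BDF1 mice inoculated with P388, L1210 or cisplatin-resistant L1210 leukemia. Compound given ip on days 1, 5 and 9 relative to tumor inoculation, and mice observed for 30 days. Median % increase in life span over controls and % survivors are reported at the optimal dose. Activity requires ILS ≥25%. Toxicity is rated when ILS or body weight is reduced by ≥15%.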

Series [7] has as its system P388. Put plainly: Percent survivors when compound administered at 100 mg/kg against P388 leukemia cells in BDF1 mice. The class given is functional, organism-based. To be noted: Mus musculus. Further details: dose 100 mg/kg. Put shortly: as §3
In series [8] the test system is P388. Nature of the series: Percent increase in life span when compound administered at 100 mg/kg against P388 leukemia cells in BDF1 mice. The class given is functional, organism-based. The note with it: Mus musculus. Further details: dose 100 mg/kg. In outline:
as §2

Series [9] concerns B16. Nature of the series: Percent increase in life span when compound administered at 12.5 mg/kg against B-16 melanoma cells in […] mice. The class given is functional. To be noted: Mus musculus. Put shortly: (§4)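 Median % increase in life span versus controls and % survivors are recorded at the optimal dose. ILS ≥25% counts as active, and a ≥15% reduction in ILS or body weight counts as toxic.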

Series [10] relates to B16. Put plainly: Percent increase in life span when compound administered at 25 mg/kg against B-16 melanoma cells in […] mice. Format: functional, organism-based. Further details: dose 25 mg/kg. The note with it: Mus musculus. In outline: (§5)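 B-16 melanoma in […] mice; compounds given ip daily on days 1–9 relative to tumor inoculation, animals followed 60 days. Read-out median % increase in life span over controls at optimal dose with % survivors; activity threshold ILS ≥25%; ≥15% reduction in ILS or body weight versus controls rated toxic.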

The test system of series [11] is B16. Put plainly: Percent survivors when compound administered at 12.5 mg/kg against B-16 melanoma cells in […] mice. Format: functional. To be noted: Mus musculus. In outline: as §4
Series [12] relates to B16. Put plainly: Percent survivors when compound administered at 25 mg/kg against B-16 melanoma cells in […] mice. Format: functional, organism-based. Further details: dose 25 mg/kg. The note with it: Mus musculus. Put shortly:
as §4

For series [13], the system named is Colon 26. Nature of the series: Percent in life span when compound administered at 100 mg/kg againstColon 26 cells in balb/C mice. The note with it: Mus musculus. Format: functional, organism-based. Further details: dose 100 mg/kg. Put shortly: (§6)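 Colon 26 in Balb/C mice. Test agents given ip on days 1, 5 and 9 relative to tumor inoculation; mice observed 30 days. Median % increase in life span at optimal dose, with % survivors noted; ILS ≥25% over controls required for activity; ILS or body weight reduced ≥15% versus controls rated toxic.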

Series [14] concerns Colon 26. Nature of the series: Percent survivors when compound administered at 100 mg/kg againstColon 26 cells in balb/C mice. The class given is functional, organism-based. Further details: dose 100 mg/kg. To be noted: Mus musculus. Put shortly:
as §1

For series [15], the system named is L1210. Nature of the series: Percent survivors when compound administered at 50 mg/kg against L1210 leukemia cells in BDF1 mice. Format: functional, organism-based. Further details: dose 50 mg/kg. To be noted: Mus musculus. In outline:
as §3

Series [16] has as its system L1210. Nature of the series: Percent increase in life span when compound administered at 50 mg/kg against L1210 leukemia cells in BDF1 mice. Further details: dose 50 mg/kg. The class given is functional, organism-based. The note with it: Mus musculus. Put shortly: as §2
Series [17] has as its system L1210. Put plainly: Percent increase in life span when compound administered at 50 mg/kg against L1210 cisplatin resistant leukemia cells in BDF1 mice. Format: functional, organism-based. Further details: dose 50 mg/kg. To be noted: Mus musculus. In outline:
as §2

The subject of series [18] is L1210. Nature of the series: Percent survivors when compound administered at 50 mg/kg against L1210 cisplatin resistant leukemia cells in BDF1 mice. The class given is functional, organism-based. The note with it: Mus musculus. Further details: dose 50 mg/kg. In outline:
as §3

The test system of series [19] is B16. Nature of the series: Percent increase in life span when compound administered at 0.4 mg/kg against B-16 melanoma cells in […] mice. Format: functional, organism-based. Further details: dose 0.4 mg/kg. The note with it: Mus musculus. In outline:
as §5

Series [20] has as its system Colon 26. Put plainly: Percent in life span when compound administered at 3.1 mg/kg against Colon 26 cells in balb/C mice. Format: functional, organism-based. Further details: dose 3.1 mg/kg. The note with it: Mus musculus. In outline:
as §6

Series [21] relates to Colon 26. Put plainly: Percent survivors when compound administered at 3.1 mg/kg against Colon 26 cells in balb/C mice. The class given is functional, organism-based. Further details: dose 3.1 mg/kg. The note with it: Mus musculus. Put shortly:
as §1

Series [22] deals with P388. Nature of the series: Percent survivors when compound administered at 6.2 mg/kg against P388 leukemia cells in BDF1 mice. Further details: dose 6.2 mg/kg. To be noted: Mus musculus. Format: functional, organism-based. In outline: as §3
The test system of series [23] is P388. Nature of the series: Percent increase in life span when compound administered at 6.2 mg/kg against P388 leukemia cells in BDF1 mice. The class given is functional, organism-based. Further details: dose 6.2 mg/kg. To be noted: Mus musculus. Put shortly:
as §2

“Platinum:Formic acid 9-formyloxy-3-methyl-2,4-dioxa-8,10-diaza-spiro[5.5]undec-9-yl ester” came in with a Water solubility in [1] of 100000 µg/mL.
In the case of CARBOPLATIN, the inhibition in the series with Mus musculus turned out to be 90%. Moreover, the Increase in the series on Colon 26 [2] amounted to 85%; with L1210 [4], 35%; in the series with P388 [8], 144%. The figures for the Survivors with Colon 26 [3] and with P388 [7] were 17% and 6%, respectively. Further, the Increase result in the series on L1210 [5] was “inactive”. Besides, the Survivors entry with L1210 [6] was “inactive”.
“Platinum:Formic acid 9-formyloxy-2,4-dioxa-8,10-diaza-spiro[5.5]undec-9-yl ester”: the Increase with B16 [9] is 61%; in the series with B16 [10], 64% and 84%; in the series on Colon 26 [13] it was 127%; in the series on L1210 [16], 172%; in the series on L1210 [17], 168%. Besides, the Survivors with B16 [11] was 3%; in the series on B16 [12] it was 0%; in the series with Colon 26 [3], 0%; in the series with Colon 26 [14], 3%; with L1210 [15], 50%; with L1210 [18] it was 33%.
“Platinum:2,4,10,15-Tetraoxa-8,16-diaza-dispiro[5.2.6.2]heptadecane-11,14-dione” had a Water solubility in series [1] of 10000 µg/mL.
With “Platinum:9,9-Dichloro-2,4-dioxa-8,10-diaza-spiro[5.5]undecane”, the Increase in the series with B16 [19] turned out to be 27%; in the series on Colon 26 [20] it was 41%; with P388 [23], 173%. For the same substance, the values for the Survivors in the series on Colon 26 [21] and in the series on P388 [22] were 0% and 3%, respectively.
“Platinum:8,8-Dichloro-1,3-dioxa-7,9-diaza-spiro[4.5]decane” returned a Water solubility in [1] of under 200 µg/mL.

Values taken from ChEMBL document CHEMBL1124697, “A new family of water-soluble, third generation antitumor platinum complexes” (J Med Chem, 1989).
